Calls of active or inactive are those of the source. No cut-off for these calls is given here.
How the values were obtained:
[1] = Prodrug conversion in C57BL/6 mouse brain assessed as GW3965 level at 9.14 umol/kg, ip measured after 1 hr in presence of FAAH inhibitor PF-3845 by LC-MS/MS analysis; assay type: ADME, organism-based; conditions: in vivo
Method in brief: (§1)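 Male C57BL/6 mice (n=3) received PF-3845 at 1 mg/kg i.p., then prodrug at […] i.p. 1 h later; comparators received prodrug alone. Vehicle was DMSO. Whole brain was taken 1 h after prodrug and homogenized in water with d₆-sobetirome internal standard. It was extracted with EtOAc/MeCN and parent acid was measured by LC-MS/MS; mean ± SEM, 2-tailed unpaired t test.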

[2] = AUC (0.5 to 6 hrs) in C57BL/6 mouse serum assessed as GW3965 level at 9.14 umol/kg, ip by LC-MS/MS analysis; assay type: ADME, organism-based; design: time 0.5-6 hr, dose 9.14 umol/kg, route intraperitoneal; conditions: in vivo
Method in brief: (§2)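 Male wild-type C57BL/6 mice (8−10 weeks, n=3 per time point) received parent drug or equimolar prodrug at […] i.p. in DMSO. Brain and serum were collected at 0.5, 2 and 6 h. Parent acid was quantified by LC-MS/MS against vehicle-tissue standard curves with d₆-sobetirome internal standard. AUC0.5–6 h was computed from the time course; mean ± SEM.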

[3] = AUC (0.5 to 6 hrs) in C57BL/6 mouse brain assessed as GW3965 level at 9.14 umol/kg, ip by LC-MS/MS analysis; assay type: ADME, organism-based; design: dose 9.14 umol/kg, time 0.5-6 hr, route intraperitoneal; conditions: in vivo, BLD = below limit of detection; method in brief: as §2
in vivo = conditions: C57BL/6, mouse, brain/serum, ip, 9.14 umol/kg
[4] = Hepatotoxicity in C57BL/6 mouse assessed effect on Rarres2 gene expression at 9.14 umol/kg, ip administered once daily for 7 days by Trizol reagent based RT-qPCR analysis; conditions: in vivo, 168 h
Mus musculus = experiment: In vivo agonist activity at RAR in C57BL/6 mouse assessed upregulation of Adam10 gene expression in brain at 9.14 umol/kg, ip administered once daily for 7 days by Trizol reagent based RT-qPCR analysis; assay type: functional, organism-based
Method in brief: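 Male C57BL/6 mice (n=5) were dosed once daily for 7 days i.p. with parent drug at […], equimolar prodrug, or vehicle. The vehicle was 1:1:8 Kolliphor:NMP:water. Target gene expression was compared between groups per tissue by 2-tailed unpaired t test.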

[5] = mouse, in vivo, ip
[6] = AUC (0.5 to 6 hrs) in C57BL/6 mouse serum at 9.14 umol/kg, ip by LC-MS/MS analysis; assay type: ADME, organism-based; design: time upper 6 hr, dose 9.14 umol/kg, time lower 0.5 hr, route intraperitoneal; conditions: in vivo; method in brief: as §2
[7] = AUC (0.5 to 6 hrs) in C57BL/6 mouse brain assessed as tazarotenic acid level at 9.14 umol/kg, ip by LC-MS/MS analysis; assay type: ADME, organism-based; design: time lower 0.5 hr, dose 9.14 umol/kg, time upper 6 hr, route intraperitoneal; conditions: in vivo; method in brief: as §2
[8] = Prodrug conversion in C57BL/6 mouse brain assessed as tazarotenic acid level at 9.14 umol/kg, ip measured after 1 hr in presence of FAAH inhibitor PF-3845 by LC-MS/MS analysis; assay type: ADME, organism-based; conditions: in vivo; method in brief: as §1
[9] = Brain to serum concentration ratio, Kp of the compound in C57BL/6 mouse assessed as tazarotenic acid level at 9.14 umol/kg, ip by LC-MS/MS analysis; assay type: ADME, organism-based
Method in brief: (§3)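 Brain-to-serum ratio Kp was calculated from brain and serum parent-drug AUC0.5–6 h (ng/g*h). These AUCs came from male C57BL/6 mice (n=3 per time point) given parent drug or equimolar prodrug at […] i.p. in DMSO, sampled at 0.5, 2 and 6 h. Parent acid was quantified by LC-MS/MS with d₆-sobetirome internal standard.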

[10] = AUC (0.5 to 6 hrs) in C57BL/6 mouse serum assessed as tazarotenic acid level at 9.14 umol/kg, ip by LC-MS/MS analysis; assay type: ADME, organism-based; design: time lower 0.5 hr, dose 9.14 umol/kg, time upper 6 hr, route intraperitoneal; conditions: in vivo; method in brief: as §2
[11] = AUC (0.5 to 6 hrs) in C57BL/6 mouse brain assessed as GW501516 level at 9.14 umol/kg, ip by LC-MS/MS analysis; assay type: ADME, organism-based; design: time 0.5-6 hr, dose 9.14 umol/kg, route intraperitoneal; conditions: in vivo; method in brief: as §2
[12] = AUC (0.5 to 6 hrs) in C57BL/6 mouse serum assessed as GW501516 level at 9.14 umol/kg, ip by LC-MS/MS analysis; assay type: ADME, organism-based; design: dose 9.14 umol/kg, time upper 6 hr, time lower 0.5 hr, route intraperitoneal; conditions: in vivo; method in brief: as §2
[13] = Brain to serum concentration ratio, Kp of the compound in C57BL/6 mouse assessed as GW501516 level at 9.14 umol/kg, ip by LC-MS/MS analysis; assay type: ADME, organism-based; method in brief: as §3
[14] = Prodrug conversion in C57BL/6 mouse brain assessed as GW501516 level at 9.14 umol/kg, ip measured after 1 hr in presence of FAAH inhibitor PF-3845 by LC-MS/MS analysis; assay type: ADME, organism-based; conditions: in vivo; method in brief: as §1

Kp (in vivo) | AUC [5] | AUC [6] | Structure (SMILES) | further results
– | – | – | CNC(=O)Cc1cccc(OCCCN(Cc2cccc(C(F)(F)F)c2Cl)CC(c2ccccc2)c2ccccc2)c1 | Drug metabolism [1]: Metabolite_Notdetected; AUC [2]: 155.4 ng·h/g; AUC [3]: Bld
0.12 | 38.5 ng·h/g | 314.5 ng·h/g | CC1(C)CCSc2ccc(C#Cc3ccc(C(=O)O)cn3)cc21 [TAZAROTENIC ACID] | Activity [4]: Toxic; Activity (Mus musculus): inactive
– | – | – | CNC(=O)c1ccc(C#Cc2ccc3c(c2)C(C)(C)CCS3)nc1 | AUC [7]: 104 ng·h/g; Activity [4]: Non-Toxic; Drug metabolism [8]: Metabolite_Notdetected; Activity (Mus musculus): Active; Kp [9]: 2.03; AUC [10]: 51.34 ng·h/g
0.03 | 67.35 ng·h/g | 2140 ng·h/g | CCCc1c(OCCCSc2ccc(CC(=O)O)cc2Cl)ccc2c(C(F)(F)F)noc12 | –
0.013 | 5.5 ng·h/g | 420.7 ng·h/g | CC(C)(Oc1ccc(CCNC(=O)c2ccc(Cl)cc2)cc1)C(=O)O [BEZAFIBRATE] | –
0.21 | 1867 ng·h/g | 8853 ng·h/g | O=C(O)Cc1cccc(OCCCN(Cc2cccc(C(F)(F)F)c2Cl)CC(c2ccccc2)c2ccccc2)c1 | –
0.016 | 11.9 ng·h/g | 756.9 ng·h/g | Cc1cc(OCC(=O)O)cc(C)c1Cc1cc(C#Cc2ccc([N+](=O)[O-])cc2)c(O)c(C(C)C)c1 | –
– | – | – | CNC(=O)COc1ccc(SCc2sc(-c3ccc(C(F)(F)F)cc3)nc2C)cc1C | AUC [11]: 146.3 ng·h/g; AUC [12]: 2705 ng·h/g; Kp [13]: 0.054; Drug metabolism [14]: Metabolite_Detected
